Bioassay records deposited in PubChem by several laboratories.
Beta2AR agonist: activates human beta-2 adrenergic receptor causing internalization; P07550; Am2.2-beta2AR cells, FAP receptor internalization, flow cytometry; response, % (no concentration beside the values); 0.43% of 340,000 active; AID 504454;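 active = response above a set limit, near 3 SD of response in nonfluorescent compounds, cut at about 42% in these data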
MC4R ag barr: activates human MC4R beta-arrestin recruitment; activation, % at 8.9 µM; U2OS MC4R beta-arrestin complementation, luminescence; percent of melanotan II response, DMSO zero; 0.98% of 360,000 active; AID 540308; P32245;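 active = activation above a per-plate cutoff, the mean activation of sample wells on that plate plus 3 SD, cut at about 8% in these data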
Target sequence (P32245 whole entry, looked up): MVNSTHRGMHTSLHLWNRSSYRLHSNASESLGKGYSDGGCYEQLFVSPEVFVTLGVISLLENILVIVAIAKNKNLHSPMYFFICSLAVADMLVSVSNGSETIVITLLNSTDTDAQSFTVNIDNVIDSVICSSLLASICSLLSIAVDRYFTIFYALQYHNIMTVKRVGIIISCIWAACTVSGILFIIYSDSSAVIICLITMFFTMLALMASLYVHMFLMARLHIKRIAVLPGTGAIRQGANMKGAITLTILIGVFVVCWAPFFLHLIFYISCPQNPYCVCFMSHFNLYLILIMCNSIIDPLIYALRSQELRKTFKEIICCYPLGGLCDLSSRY
TAAR1 agonist: agonists of human TAAR1. CHO RD-HGA16 TAAR1, Fluo-8 calcium fluorescence; vehicle wells 0%, saturating PEA agonist 100%. activation, % at 3 µM. 0.99% of 360,000 active. AID 624467;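 active = activation above the mean activation of all test compounds in the run plus 3 SD, cut at about 38% in these data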
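Repeats: no replicates (n 1) | Material: CHO-derived RD-HGA16 cells with stable Gα16 and human TAAR1 | Technique: Kinetic Fluo-8 calcium fluorescence | Schedule: 17-24 h seeding, 75 min 37 °C dye, 30 min RT | Evaluation: % activation from peak over basal fluorescence ratio, DMSO-to-PEA scaled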
HTR2A ag: mouse HTR2A agonism via beta-arrestin recruitment | P35363 | CHO-K1 mHTR2A beta-arrestin complementation, luminescence; percent of 30 µM serotonin response | activation, % at 7.6 µM | 0.66% of 360,000 active | AID 624169;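 active = activation above a run cutoff, the mean activation of all tested compounds plus 3 SD, cut at about 14% in these data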;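 note: 0% = plate median of compound wells and 100% = 30 µM serotonin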
Target sequence (P35363 whole entry, looked up): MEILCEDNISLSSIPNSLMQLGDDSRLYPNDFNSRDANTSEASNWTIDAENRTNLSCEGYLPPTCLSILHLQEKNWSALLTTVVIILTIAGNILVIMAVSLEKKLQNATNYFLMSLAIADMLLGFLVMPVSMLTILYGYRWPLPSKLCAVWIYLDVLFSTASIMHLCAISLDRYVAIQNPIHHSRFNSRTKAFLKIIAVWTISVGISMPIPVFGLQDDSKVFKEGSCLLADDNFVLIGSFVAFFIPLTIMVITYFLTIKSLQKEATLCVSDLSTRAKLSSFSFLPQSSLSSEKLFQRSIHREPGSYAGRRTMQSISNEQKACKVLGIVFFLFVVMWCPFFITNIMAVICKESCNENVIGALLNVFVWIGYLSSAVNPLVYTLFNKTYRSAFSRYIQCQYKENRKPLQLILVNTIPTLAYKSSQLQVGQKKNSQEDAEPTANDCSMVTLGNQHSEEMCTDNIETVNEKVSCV
TAAR1 antagonist: human TAAR1 antagonism; AID 624466; inhibition, % at 3 µM; CHO RD-HGA16 TAAR1, Fluo-8 calcium fluorescence, antagonist; Q96RJ0; 1.5% of 360,000 active;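 active = inhibition above a per-plate cutoff, the mean inhibition of test compounds on that plate plus 3 SD, cut at about 49% in these data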;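 note: 0% = DMSO plus EC80 beta-PEA response and 100% = DMSO alone without agonist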
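Test system: CHO RD-HGA16 cells bearing hTAAR1 | Reagent: β-PEA, EC80 | Compound dosing: 3 µM, single point | Schedule: Dye loading 75 min at 37 °C, then 30 min room temperature | Signal: Calcium fluorescence with Fluo-8 | Evaluation: Percent inhibition of PEA-evoked calcium signal, max/basal emission ratio | Control set: DMSO-only wells and EC80 β-PEA-stimulated wells | Repeats: Singlicate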
MC4R antag cAMP: blocks human MC4R cAMP signaling | P32245 | MC4R-expressing cells, MTII-stimulated cAMP, LANCE TR-FRET | inhibition, % at 6.5 µM | 0.48% of 360,000 active | AID 540295;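 active = inhibition above its plate's cutoff, the mean of tested wells on that plate plus 3 SD, cut at about 29% in these data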;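 note: 0% = Melanotan II alone and 100% = Melanotan II plus saturating MCL0020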
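Assay system: human MC4R-expressing U2OS cells; reagent: Melanotan II stimulation of cells; dosing: 6.5 µM single dose; timing: compound 30 min, challenge 1 h, detection 1 h; signal: TR-FRET cAMP assay; replicates: one well per compound, no replicates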
TAAR1 ag conf: confirmation of human TAAR1 agonists; 82% of 2,400 active; shares compounds with TAAR1 agonist; CHO RD-HGA16 TAAR1, Fluo-8 calcium fluorescence; scaled: DMSO 0%, maximal phenethylamine 100%; activation, % at 3 µM;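 active = activation above a cutoff set at the run's mean compound activation plus 3 SD, cut at about 39% in these data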
Ga16 nonsel ag: counter-screen for TAAR1 agonists: nonselective agonists in parental cells. CHO-Ga16 parental, Fluo-8 calcium fluorescence; normalized to maximal ATP response, DMSO zero. shares compounds with TAAR1 agonist. 50% of 2,400 active. AID 651787. activation, % at 3 µM;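 active = activation above the run cutoff, the mean activation over all tested wells plus 3 SD, cut at about 12% in these data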;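 note: 0% = DMSO wells and 100% = maximal ATP response on the peak over basal ratio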
TAAR1 desens: counter-screen for human TAAR1 agonists: agonists that desensitize TAAR1 | 46% of 2,400 active | AID 651951 | inhibition, % at 3 µM | shares compounds with TAAR1 agonist | CHO RD-HGA16 hTAAR1, Fluo-8 calcium, beta-PEA response inhibition;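 active = inhibition above the run cutoff, the mean inhibition of all test compounds plus 3 SD, cut at about 49% in these data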;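 note: beta-PEA stimulus applied at its EC80; loss of beta-PEA calcium signal after compound pretreatment read as receptor desensitization; 0% = DMSO with beta-PEA at EC80 and 100% = DMSO alone without agonist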
Ga16 nonsel ant: counter-screen for TAAR1 agonists: nonselective Ga16 antagonists; CHO-Ga16 ATP-induced calcium, Fluo-8 fluorescence; inhibition, % at 3 µM; 39% of 2,400 active; AID 651952; shares compounds with TAAR1 agonist;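 active = inhibition above the plate's mean compound inhibition plus 3 SD, computed per plate, cut at about 22% in these data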;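 note: 0% = EC80 ATP with DMSO and 100% = DMSO wells without ATP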
Starred values were filed as active, the others as inactive; i = inactive; x = no result given. Most compounds without a hit are left out; they make up all but 4.3% or so of the library.

SMILES	Beta2AR agonist	MC4R ag barr	TAAR1 agonist	HTR2A ag	TAAR1 antagonist	MC4R antag cAMP	TAAR1 ag conf	Ga16 nonsel ag	TAAR1 desens	Ga16 nonsel ant
O=C(CSc1ccccc1C(=O)O)NC1CCCCCC1	1.4	1.7	6.6	-0.7	11.2	12.2	x	x	x	x
O=C(c1cc2c(=O)n3ccccc3nc2s1)N1CCN(Cc2ccccc2)CC1	-16.3	-1.1	0.2	-1.0	-15.0	13.0	x	x	x	x
COc1cc(C(=O)NC(=S)NNC(=O)[C@H]2C[C@@H]2c2ccccc2)cc(OC)c1OC	7.1	0.0	74.0*	3.7	-6.6	-2.0	37.3	42.6*	24.3	13.7
CC(C)CSC1=NSC2=NC(=O)/C(=C\c3coc4ccccc4c3=O)C(=N)N12	i	2.7	423.7*	3.3	106.8*	17.5	118.5*	105.6*	91.0*	82.1*
O=C(CC(NCCc1ccccc1)C(=O)O)Nc1ccc(O)cc1 (configuration not stated)	x	x	50.1*	x	6.5	x	90.6*	0.6	73.9*	6.0
CCCCOCC1CN(CCCC)S(=O)(=O)c2c(NCc3cc(OC)c(OC)c(OC)c3)cccc2O1 (configuration not stated)	x	x	-0.8	x	41.4	x	x	x	x	x
O=C(O)C1C2CCC(C2)C1C(=O)NCCc1ccccc1 (configuration not stated)	-2.2	-1.0	x	12.6	x	14.1	x	1.6	x	3.8
O=C(COC(=O)c1cc2ccccc2cc1O)NCc1ccccc1	-6.4	3.4	86.7*	0.5	83.5*	8.0	2.0	28.6*	6.3	22.5*
O=C(NCc1ccccc1)/C(=C\c1ccc(F)cc1)NC(=O)c1ccco1	x	0.0	2.7	6.3	-14.1	8.8	x	x	x	x
COc1ccc(C(=O)Nc2ccc(Cl)cc2C(=O)NCc2ccco2)cc1OC	-1.6	1.1	9.9	-2.6	47.3	5.3	x	x	x	x
CC[C@@H](C(=O)[C@@H](C)[C@@H](O)[C@H](C)CCc1ccc(C)c(O)c1C(=O)O)[C@H]1O[C@](CC)([C@H]2CC[C@](O)(CC)[C@H](C)O2)C[C@@H]1C	86.0*	88.5*	76.5*	192.7*	67.3*	6.1	73.0*	64.6*	73.4*	52.3*
CCc1nc2ccc(C(=O)NCCCN3CCCC3=O)cn2c1N(CC)Cc1cccc(Br)c1	x	-1.6	2.2	-10.3	-31.0	3.0	x	x	x	x
COc1ccc2[nH]cc(C(=O)NCCc3ccccc3)c(=O)c2c1	5.7	-0.8	15.4	4.7	16.2	-6.1	x	x	x	x
CCN1CCN(S(=O)(=O)c2c(C)[nH]c(C)c2C(=O)N2CCCCC2)CC1	-5.6	-2.5	1.8	-2.8	-8.2	-2.9	x	x	x	x
CCCCCCCCCCCCC/C=C/[C@@H](O)[C@@H](N)CO	24.9	4.0	38.7*	0.1	-8.1	15.9	82.7*	65.4*	13.1	23.1*
COC(=O)[C@]12CCCCC=C1N(Cc1cccc3ccccc13)C(=O)[C@H](CC(=O)NCCCN1CCCC1=O)C2	x	x	10.2	3.1	22.8	x	x	x	x	x
O=C(Nc1ccc(F)cc1F)c1cc(-c2ccco2)on1	2.4	2.0	9.0	0.9	16.4	-7.3	x	x	x	x
CCOc1ccc(/C(C)=N/NC(=O)c2nnn(-c3nonc3N)c2-c2cccs2)cc1	-0.7	2.6	118.9*	0.8	46.6	-2.0	117.2*	87.8*	37.7	12.6
Cc1cncc(NCc2cccc(Cl)c2)n1	x	0.7	2.7	-4.1	-5.6	-3.3	x	x	x	x
COc1ccc(CNC(=O)c2cn(Cc3ccccc3F)c(=O)s2)cc1	x	-0.7	0.3	-4.6	21.7	10.3	x	x	x	x
COc1cc(C2NC(=O)CCC2[N+](=O)[O-])cc(Br)c1OC (configuration not stated)	-2.6	-1.6	1.9	-0.5	-1.6	14.0	x	x	x	x
COc1ccccc1CCNC(=O)c1ccccc1SCC(=O)N1CCCC1	-0.9	-0.6	1.4	4.0	5.4	-0.8	x	x	x	x
CCn1c(SCC(=O)N2CCC(C)CC2)nnc1-c1ccco1	-6.6	1.4	3.2	7.1	-9.0	-5.5	x	x	x	x
O=C(Nc1c(F)cc(F)cc1Br)c1cc(-c2ccco2)on1	1.8	2.2	54.6*	3.4	10.1	2.0	55.9*	8.4	35.3	8.2
CN(CC(=O)Nc1ccccc1Cl)C(=O)Cn1cc(C(F)(F)F)cc(Cl)c1=O	-3.8	4.1	0.3	0.4	9.8	5.7	x	x	x	x
SMILES	Beta2AR agonist	MC4R ag barr	TAAR1 agonist	HTR2A ag	TAAR1 antagonist	MC4R antag cAMP	TAAR1 ag conf	Ga16 nonsel ag	TAAR1 desens	Ga16 nonsel ant
Cc1ccc(NS(=O)(=O)c2ccc(C(=O)NCC(c3ccco3)N3CCCCC3)cc2)cc1 (configuration not stated)	21.5	-1.9	90.7*	-5.7	63.1*	1.9	72.6*	32.8*	35.4	28.3*
c1ccc(C2Nc3ccccc3C3OCCCC23)cc1 (configuration not stated)	-4.4	6.4	0.2	-2.8	-9.4	19.2	x	x	x	x
COc1ccc(CC(=O)NC(=S)Nc2cccc(CO)c2)cc1	-13.9	-0.3	78.6*	-1.1	0.4	12.2	83.2*	55.4*	29.3	16.1
COC(=O)C1=C(C)N(Cc2cccc(C(F)(F)F)c2)C(=NCC2CC2)NC1c1cccc(Cl)c1 (configuration not stated)	x	x	71.7*	x	76.8*	x	61.3*	34.9*	65.8*	55.1*
CCOc1ccc(NS(=O)(=O)c2ccc(C(=O)NCC(c3ccco3)N3CCCCC3)cc2)cc1 (configuration not stated)	x	3.6	84.0*	-2.2	30.8	-3.4	91.3*	41.0*	53.9*	38.2*
CCOc1ccc(NS(=O)(=O)c2ccc(C(=O)NCC3(N(C)C)CCCCC3)cc2)cc1	-1.9	-0.4	65.6*	-0.1	45.9	4.5	36.6	11.5	24.0	26.8*
Cc1ccc(-c2nc(CS(=O)(=O)CC(=O)N3CCc4ccccc4C3)c(C)o2)cc1	-1.3	-0.9	66.2*	3.1	30.2	-1.7	82.3*	2.2	64.5*	14.6
COc1cc(/C=C2\SC(=S)N(CC(=O)Nc3ccccn3)C2=O)cc(OC)c1OC	2.6	-2.1	86.8*	-1.6	4.0	17.3	113.9*	66.6*	64.1*	29.6*
CCOC(=O)c1ccc(NC(=S)N2CCSC2c2ccc(OC)cc2)cc1 (configuration not stated)	-1.2	0.1	92.6*	-1.7	72.4*	7.9	82.8*	37.5*	67.4*	43.6*
CCOc1ccc(NS(=O)(=O)c2ccc(C(=O)NCC(c3ccco3)N(C)C)cc2)cc1 (configuration not stated)	-0.8	-0.7	89.3*	-7.1	30.8	5.2	79.9*	50.0*	46.6	38.8*
